Measured values reported in ChEMBL document CHEMBL1156077, “Piperazinyl-glutamate-pyrimidines as potent P2Y12 antagonists for inhibition of platelet aggregation” (Bioorg Med Chem Lett, 2009).

Experiments:
P2Y purinoceptor 12 [1] = target: T1, P2Y purinoceptor 12 (Homo sapiens, UniProt Q9H244); experiment: Binding affinity at human recombinant P2Y12 receptor expressed in CHO cells by radioligand binding assay; type: cell-based
How it was run: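 Washed membranes from CHO cells transfected with synthetic human P2Y12 gene. Compounds as 7-point threefold dilutions, triplicate, 1 h at room temperature. Nonspecific binding defined with 300 nM 2-MeSADP. Filtered, washed with ice-cold Tris pH 7.4. Single-site fit; IC50 converted to Ki by Cheng–Prusoff, geometric mean of n≥2.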

P2Y purinoceptor 12 [2] = target: T1, P2Y purinoceptor 12; experiment: Ratio of compound IC50 to thienopyrimidine IC50 for P2Y12 receptor in human platelet rich plasma assessed as inhibition of ADP-induced platelet aggregation by light transmission aggregometry
How it was run: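 Human platelet-rich plasma was pre-incubated 5 min at 37 °C with compound across seven concentrations (10 down to 0.156). Aggregation was started with ADP (20, final) and followed by light transmission at 626 nm for 15 min at 37 °C. Duplicate concentration-response data were read at the 15-min end-point. IC50 was divided by the IC50 of the thienopyrimidine reference run on the same plate.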

P2Y purinoceptor 12 [3] = target: T1, P2Y purinoceptor 12; experiment: Ratio of compound IC50 to AZD-6140 IC50 for P2Y12 receptor in human platelet rich plasma assessed as inhibition of ADP-induced platelet aggregation by light transmission aggregometry
How it was run: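 Human platelet-rich plasma was pre-incubated 5 min at 37 °C with compound across seven concentrations (10 down to 0.156). Aggregation was started with ADP (20, final) and followed by light transmission at 626 nm for 15 min at 37 °C. Duplicate concentration-response data were read at the 15-min end-point. IC50 was divided by the IC50 of AZD-6140 run on the same plate.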

Liver microsomes [4] = experiment: Metabolic stability in rat liver microsomes assessed as compound remaining; type: ADME, Microsome
How it was run: (§1)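 Compounds incubated 30 min with human or rat liver microsomes; percent of parent compound remaining measured.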

Liver microsomes [5] = experiment: Metabolic stability in human liver microsomes assessed as compound remaining; type: ADME, Microsome; how it was run: as §1
CYP1A2 = target: T2, CYP1A2 (Homo sapiens, UniProt P05177); experiment: Inhibition of CYP1A2 at 3 uM after 30 mins; type: ADME
T2 sequence (P05177 whole entry): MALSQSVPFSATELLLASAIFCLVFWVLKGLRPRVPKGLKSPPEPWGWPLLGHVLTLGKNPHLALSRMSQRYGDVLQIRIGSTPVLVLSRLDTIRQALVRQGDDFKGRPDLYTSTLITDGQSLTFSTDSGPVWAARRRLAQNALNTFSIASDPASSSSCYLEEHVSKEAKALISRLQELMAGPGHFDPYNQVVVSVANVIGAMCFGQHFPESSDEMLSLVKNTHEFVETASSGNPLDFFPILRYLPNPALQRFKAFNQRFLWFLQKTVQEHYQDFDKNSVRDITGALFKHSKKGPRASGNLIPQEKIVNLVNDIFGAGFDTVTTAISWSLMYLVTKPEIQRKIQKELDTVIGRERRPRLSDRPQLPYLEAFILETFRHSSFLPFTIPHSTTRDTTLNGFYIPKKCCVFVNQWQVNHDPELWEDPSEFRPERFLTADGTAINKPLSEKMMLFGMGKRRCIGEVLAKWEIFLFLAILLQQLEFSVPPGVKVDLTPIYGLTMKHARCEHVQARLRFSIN
How it was run: (§2)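 Each CYP isoform assayed separately at a single 3 µM compound concentration in duplicate, with at least one isoform-specific positive control inhibitor. Incubation 30 min at 37 °C; end-point measurement gives percent inhibition.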

CYP2C9 = CYP2C9 (Homo sapiens, UniProt P11712); experiment: Inhibition of CYP2C9 at 3 uM after 30 mins; type: ADME; how it was run: as §2
CYP2D6 = CYP2D6 (Homo sapiens, UniProt P10635); experiment: Inhibition of CYP2D6 at 3 uM after 30 mins; type: ADME; how it was run: as §2
CYP3A4 = CYP3A4 (Homo sapiens, UniProt P08684); experiment: Inhibition of CYP3A4 at 3 uM after 30 mins; type: ADME; how it was run: as §2
hERG (KCNH2) = hERG (KCNH2) (Homo sapiens, UniProt Q12809); experiment: Displacement of Cy3B-tagged N-desmethyl dofetilide from human ERG expressed in HEK cells at 10 uM after 120 mins; type: cell-based, HEK293; details: HEK cells that express human ERG, probe Cy3B-tagged N-desmethyl dofetilide
How it was run: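 Fluorescence polarization competition assay with HEK-hERG membrane homogenates and Cy3B-tagged N-desmethyl dofetilide tracer. Compound tested at a single 10 µM concentration, 120 min incubation, end-point read for percent inhibition.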

[6] = Effective half life in Sprague-Dawley rat at 2 mg/kg, iv and 5 mg/kg, po; type: ADME, organism-based; details: in vivo
[7] = Clearance in Sprague-Dawley rat at 2 mg/kg, iv and 5 mg/kg, po; type: ADME, organism-based; details: in vivo
[8] = Volume of distribution at steady state in Sprague-Dawley rat at 2 mg/kg, iv and 5 mg/kg, po; type: ADME, organism-based; details: in vivo, read-out: Vdss
[9] = Oral bioavailability in Sprague-Dawley rat at 5 mg/kg; type: ADME, organism-based; details: in vivo
[10] = Selectivity for human P2Y12 receptor over P2Y13
[11] = Selectivity for human P2Y12 receptor over P2Y1

Chain of CYP2C9 (P11712 whole entry): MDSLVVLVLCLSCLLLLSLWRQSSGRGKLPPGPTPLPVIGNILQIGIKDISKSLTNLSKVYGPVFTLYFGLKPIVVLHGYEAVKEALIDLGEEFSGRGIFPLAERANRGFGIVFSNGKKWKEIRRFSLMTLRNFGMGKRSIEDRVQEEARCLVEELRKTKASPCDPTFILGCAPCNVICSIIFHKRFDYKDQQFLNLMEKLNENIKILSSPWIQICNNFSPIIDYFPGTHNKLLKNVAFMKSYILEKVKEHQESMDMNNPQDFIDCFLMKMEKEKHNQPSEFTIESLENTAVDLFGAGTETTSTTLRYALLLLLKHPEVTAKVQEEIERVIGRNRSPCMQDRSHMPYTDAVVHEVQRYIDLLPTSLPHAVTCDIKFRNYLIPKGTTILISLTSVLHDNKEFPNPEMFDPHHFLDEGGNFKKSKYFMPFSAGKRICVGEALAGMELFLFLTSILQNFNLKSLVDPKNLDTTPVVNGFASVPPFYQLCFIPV
Chain of CYP3A4 (P08684 whole entry): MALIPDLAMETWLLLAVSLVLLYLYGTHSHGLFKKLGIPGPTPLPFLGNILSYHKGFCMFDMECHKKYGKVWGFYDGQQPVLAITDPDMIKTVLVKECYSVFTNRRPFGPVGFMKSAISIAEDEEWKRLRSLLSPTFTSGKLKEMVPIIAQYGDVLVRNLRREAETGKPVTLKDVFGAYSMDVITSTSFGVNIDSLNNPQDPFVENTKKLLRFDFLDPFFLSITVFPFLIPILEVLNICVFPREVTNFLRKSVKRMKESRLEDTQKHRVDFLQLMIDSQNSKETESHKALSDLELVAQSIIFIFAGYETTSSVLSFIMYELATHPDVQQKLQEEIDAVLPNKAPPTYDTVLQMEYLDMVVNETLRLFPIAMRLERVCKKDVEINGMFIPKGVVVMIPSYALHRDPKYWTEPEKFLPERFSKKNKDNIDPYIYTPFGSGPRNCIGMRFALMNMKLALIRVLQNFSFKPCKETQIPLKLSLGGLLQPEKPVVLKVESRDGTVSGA
Chain of hERG (KCNH2) (Q12809 whole entry): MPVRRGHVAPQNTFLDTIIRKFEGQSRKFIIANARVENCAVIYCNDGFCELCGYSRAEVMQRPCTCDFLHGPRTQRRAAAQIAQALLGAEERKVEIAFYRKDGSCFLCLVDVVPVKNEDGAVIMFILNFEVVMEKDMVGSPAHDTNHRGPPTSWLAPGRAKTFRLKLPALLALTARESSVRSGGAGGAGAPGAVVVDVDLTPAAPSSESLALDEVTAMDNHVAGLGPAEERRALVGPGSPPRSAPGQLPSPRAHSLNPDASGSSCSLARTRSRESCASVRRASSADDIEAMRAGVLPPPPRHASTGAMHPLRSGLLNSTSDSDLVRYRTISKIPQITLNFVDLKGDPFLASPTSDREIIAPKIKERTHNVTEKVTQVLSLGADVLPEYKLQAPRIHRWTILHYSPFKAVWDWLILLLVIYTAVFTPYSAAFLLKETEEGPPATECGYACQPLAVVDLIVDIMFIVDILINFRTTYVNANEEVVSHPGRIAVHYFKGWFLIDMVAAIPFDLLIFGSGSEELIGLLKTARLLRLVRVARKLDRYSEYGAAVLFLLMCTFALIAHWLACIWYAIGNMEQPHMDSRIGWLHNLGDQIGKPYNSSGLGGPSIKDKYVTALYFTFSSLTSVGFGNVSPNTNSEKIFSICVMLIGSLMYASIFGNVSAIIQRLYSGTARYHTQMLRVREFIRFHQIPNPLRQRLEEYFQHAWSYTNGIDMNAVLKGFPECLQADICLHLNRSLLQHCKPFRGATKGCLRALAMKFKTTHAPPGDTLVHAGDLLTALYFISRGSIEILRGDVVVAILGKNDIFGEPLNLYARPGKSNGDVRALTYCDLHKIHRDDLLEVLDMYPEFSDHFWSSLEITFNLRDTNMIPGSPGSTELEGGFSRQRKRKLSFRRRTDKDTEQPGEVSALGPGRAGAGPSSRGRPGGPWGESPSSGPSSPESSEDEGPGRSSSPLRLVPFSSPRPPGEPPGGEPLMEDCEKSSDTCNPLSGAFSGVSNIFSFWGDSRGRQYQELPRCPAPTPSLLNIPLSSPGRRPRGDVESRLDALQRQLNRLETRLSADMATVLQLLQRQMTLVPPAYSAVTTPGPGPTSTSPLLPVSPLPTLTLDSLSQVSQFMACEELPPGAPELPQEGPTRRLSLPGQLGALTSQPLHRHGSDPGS
T1 sequence (Q9H244 whole entry): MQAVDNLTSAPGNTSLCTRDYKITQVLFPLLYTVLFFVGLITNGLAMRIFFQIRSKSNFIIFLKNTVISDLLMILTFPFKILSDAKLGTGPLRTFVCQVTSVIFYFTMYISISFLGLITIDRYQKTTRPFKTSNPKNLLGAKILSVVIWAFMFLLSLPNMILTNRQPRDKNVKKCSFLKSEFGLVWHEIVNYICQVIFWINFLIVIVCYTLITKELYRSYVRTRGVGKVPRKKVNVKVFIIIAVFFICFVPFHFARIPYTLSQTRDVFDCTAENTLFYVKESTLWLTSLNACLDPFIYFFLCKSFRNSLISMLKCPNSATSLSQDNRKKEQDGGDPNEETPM
Chain of CYP2D6 (P10635 whole entry): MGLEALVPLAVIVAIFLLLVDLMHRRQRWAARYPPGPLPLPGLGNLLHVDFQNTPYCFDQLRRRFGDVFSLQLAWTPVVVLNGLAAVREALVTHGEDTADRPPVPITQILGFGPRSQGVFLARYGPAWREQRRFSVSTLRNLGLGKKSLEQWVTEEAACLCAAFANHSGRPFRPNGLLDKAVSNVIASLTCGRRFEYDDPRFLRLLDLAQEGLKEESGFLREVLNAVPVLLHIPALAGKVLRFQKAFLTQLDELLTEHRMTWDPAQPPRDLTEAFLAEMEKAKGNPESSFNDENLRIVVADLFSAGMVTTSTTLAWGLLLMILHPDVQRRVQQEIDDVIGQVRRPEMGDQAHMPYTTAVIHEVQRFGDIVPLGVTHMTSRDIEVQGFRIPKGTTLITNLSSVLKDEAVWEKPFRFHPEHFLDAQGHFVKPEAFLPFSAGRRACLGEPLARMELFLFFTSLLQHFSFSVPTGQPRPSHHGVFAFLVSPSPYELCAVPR

Compound	Ki (P2Y purinoceptor 12 [1])	Ratio IC50 (P2Y purinoceptor 12 [2])	Ratio IC50 (P2Y purinoceptor 12 [3])	Stability (Liver microsomes [4])	Stability (Liver microsomes [5])	inhibition at 0.5 h, 3 µM (CYP1A2)	inhibition at 0.5 h, 3 µM (CYP2C9)	inhibition at 0.5 h, 3 µM (CYP2D6)	inhibition at 0.5 h, 3 µM (CYP3A4)	half-life [6]	clearance [7]	Vd [8]	bioavailability [9]	fold change (FC) [10]	fold change (FC) [11]	inhibition at 2 h, 10 µM (hERG (KCNH2))
CCCCCOC(=O)N1CCN(C(=O)[C@H](CCC(=O)O)NC(=O)c2cc(N3CCC(C(=O)NCC)CC3)nc(-c3ccccc3)n2)CC1	0.6 nM	0.2	1.5	> 80%	> 80%	< 25%	< 25%	< 25%	< 25%	18 min	8 mL/min/kg	0.2 L/kg	8%	> 340	> 340	< 25%
CCCCCOC(=O)N1CCN(C(=O)[C@H](CCC(=O)O)NC(=O)c2nc(-c3ccccc3)cc(N3CCC(CN)CC3)n2)CC1	9.4 nM	0.2	1.2	> 80%	> 80%	< 25%	< 25%	< 25%	< 25%	12 min	16 mL/min/kg	0.28 L/kg	1%	> 340	> 340	< 25%
CCCCCOC(=O)N1CCN(C(=O)[C@H](CCC(=O)O)NC(=O)c2cc(N3CCC(CN4CCCC4)CC3)nc(-c3ccccc3)n2)CC1	0.4 nM	0.1	0.7	> 80%	> 80%	< 25%	< 25%	< 25%	< 25%	18 min	98 mL/min/kg	7.7 L/kg	1%	> 340	> 340	< 25%
CCCCCOC(=O)N1CCN(C(=O)[C@H](CCC(=O)O)NC(=O)c2cc(N3CCC(C(=O)N4CCCC4)CC3)nc(-c3ccccc3)n2)CC1	0.46 nM	0.06	0.4	> 80%	> 80%	< 25%	< 25%	< 25%	< 25%	48 min	2 mL/min/kg	0.2 L/kg	13%	> 340	> 340	< 25%

More lines, in order of falling Ki (P2Y purinoceptor 12 [1]), values ahead:

Ki (P2Y purinoceptor 12 [1])	Ratio IC50 (P2Y purinoceptor 12 [2])	Ratio IC50 (P2Y purinoceptor 12 [3])	Stability (Liver microsomes [4])	Stability (Liver microsomes [5])	inhibition at 0.5 h, 3 µM (CYP1A2)	inhibition at 0.5 h, 3 µM (CYP2C9)	inhibition at 0.5 h, 3 µM (CYP2D6)	inhibition at 0.5 h, 3 µM (CYP3A4)	half-life [6]	clearance [7]	Vd [8]	bioavailability [9]	fold change (FC) [10]	fold change (FC) [11]	Compound	inhibition at 2 h, 10 µM (hERG (KCNH2))
12 nM	1.4	9.5	> 80%	> 80%	< 25%	< 25%	< 25%	< 25%	18 min	6 mL/min/kg	0.15 L/kg	6%	> 340	> 340	CCCCCOC(=O)N1CCN(C(=O)[C@H](CCC(=O)O)NC(=O)c2nc(-c3ccccc3)cc(N3CCC(COC)CC3)n2)CC1	< 25%
2 nM	0.1	0.7	> 80%	> 80%	< 25%	< 25%	< 25%	< 25%	24 min	68 mL/min/kg	2.4 L/kg	–	> 340	> 340	CCCCCOC(=O)N1CCN(C(=O)[C@H](CCC(=O)O)NC(=O)c2cc(N3CCC(C(N)=O)CC3)nc(-c3ccccc3)n2)CC1	< 25%
1.5 nM	0.1	0.4	> 80%	> 80%	< 25%	< 25%	< 25%	< 25%	–	–	–	–	> 340	> 340	CCCCCOC(=O)N1CCN(C(=O)[C@H](CCC(=O)O)NC(=O)c2cc(N3CCC(N4CCCC4)CC3)nc(-c3ccccc3)n2)CC1	< 25%
1.2 nM	0.1	0.7	> 80%	> 80%	< 25%	< 25%	< 25%	< 25%	42 min	31 mL/min/kg	2 L/kg	2%	> 340	> 340	CCCCCOC(=O)N1CCN(C(=O)[C@H](CCC(=O)O)NC(=O)c2cc(N3CCC(CNC)CC3)nc(-c3ccccc3)n2)CC1	< 25%
0.71 nM	0.4	0.9	> 80%	> 80%	< 25%	< 25%	< 25%	< 25%	30 min	18 mL/min/kg	0.8 L/kg	–	> 340	> 340	CCCCCOC(=O)N1CCN(C(=O)[C@H](CCC(=O)O)NC(=O)c2cc(N3CCC(OCCO)CC3)nc(-c3ccccc3)n2)CC1	< 25%
